ChEMBL document CHEMBL1154334, “Effect of the structure of adenosine mimic of bisubstrate-analog inhibitors on their activity towards basophilic protein kinases” (Bioorg Med Chem Lett, 2009)

What was measured:
[1] = target: Rho-associated protein kinase 2 (Homo sapiens, UniProt O75116); experiment: Displacement of ARC583 from ROCK2
[2] = target: RAC-gamma serine/threonine-protein kinase (Homo sapiens, UniProt Q9Y243); experiment: Inhibition of PKBgamma in presence of 100 uM ATP
In short: (§1)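 Kinetic phosphorylation assays with PKA catalytic subunit (PKAc) or PKB catalytic subunit (PKBc) at fixed ATP. ATP Km values taken as 20 for PKAc and 100 for PKBc.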

[3] = target: T1, cAMP-dependent protein kinase catalytic subunit alpha (Homo sapiens, UniProt P17612); experiment: Inhibition of PKACalpha in presence of 100 uM ATP; details: read-out: IC50; in short: as §1
[4] = target: T1, cAMP-dependent protein kinase catalytic subunit alpha; experiment: Inhibition of PKACalpha in presence of […]

Sequence of Rho-associated protein kinase 2 (O75116 whole entry): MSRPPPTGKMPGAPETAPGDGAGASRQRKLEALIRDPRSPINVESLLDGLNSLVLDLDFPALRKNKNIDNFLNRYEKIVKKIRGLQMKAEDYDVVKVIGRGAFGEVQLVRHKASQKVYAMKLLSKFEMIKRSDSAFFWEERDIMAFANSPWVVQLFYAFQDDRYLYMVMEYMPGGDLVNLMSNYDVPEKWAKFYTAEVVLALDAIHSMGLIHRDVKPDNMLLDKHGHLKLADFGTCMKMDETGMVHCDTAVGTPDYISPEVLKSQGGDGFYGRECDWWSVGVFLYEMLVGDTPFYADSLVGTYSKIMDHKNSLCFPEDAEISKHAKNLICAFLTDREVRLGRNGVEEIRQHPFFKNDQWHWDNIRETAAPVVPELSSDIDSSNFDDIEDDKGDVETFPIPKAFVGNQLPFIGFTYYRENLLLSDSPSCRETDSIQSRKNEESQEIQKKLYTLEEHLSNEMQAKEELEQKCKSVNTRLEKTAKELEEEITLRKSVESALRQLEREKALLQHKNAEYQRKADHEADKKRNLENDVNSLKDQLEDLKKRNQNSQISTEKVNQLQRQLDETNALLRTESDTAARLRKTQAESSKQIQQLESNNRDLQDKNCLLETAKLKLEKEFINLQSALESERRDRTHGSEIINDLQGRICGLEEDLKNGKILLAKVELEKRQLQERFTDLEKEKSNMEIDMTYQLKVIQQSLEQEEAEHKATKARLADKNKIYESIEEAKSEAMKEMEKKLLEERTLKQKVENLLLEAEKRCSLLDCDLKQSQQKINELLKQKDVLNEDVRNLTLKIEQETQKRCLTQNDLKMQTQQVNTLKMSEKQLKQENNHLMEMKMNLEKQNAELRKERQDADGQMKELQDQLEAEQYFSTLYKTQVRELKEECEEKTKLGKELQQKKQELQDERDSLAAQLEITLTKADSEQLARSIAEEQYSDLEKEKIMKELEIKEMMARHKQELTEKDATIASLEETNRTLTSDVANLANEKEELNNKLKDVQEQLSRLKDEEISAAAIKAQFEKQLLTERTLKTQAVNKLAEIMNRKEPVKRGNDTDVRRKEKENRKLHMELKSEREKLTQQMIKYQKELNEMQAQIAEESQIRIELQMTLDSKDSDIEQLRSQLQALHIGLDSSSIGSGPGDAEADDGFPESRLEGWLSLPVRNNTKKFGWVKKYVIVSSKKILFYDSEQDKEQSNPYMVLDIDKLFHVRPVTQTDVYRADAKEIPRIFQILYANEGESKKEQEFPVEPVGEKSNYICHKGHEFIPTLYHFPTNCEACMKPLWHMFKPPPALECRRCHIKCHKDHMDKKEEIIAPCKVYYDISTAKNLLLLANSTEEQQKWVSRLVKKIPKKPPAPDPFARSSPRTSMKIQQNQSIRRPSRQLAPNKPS
Sequence of RAC-gamma serine/threonine-protein kinase (Q9Y243 whole entry): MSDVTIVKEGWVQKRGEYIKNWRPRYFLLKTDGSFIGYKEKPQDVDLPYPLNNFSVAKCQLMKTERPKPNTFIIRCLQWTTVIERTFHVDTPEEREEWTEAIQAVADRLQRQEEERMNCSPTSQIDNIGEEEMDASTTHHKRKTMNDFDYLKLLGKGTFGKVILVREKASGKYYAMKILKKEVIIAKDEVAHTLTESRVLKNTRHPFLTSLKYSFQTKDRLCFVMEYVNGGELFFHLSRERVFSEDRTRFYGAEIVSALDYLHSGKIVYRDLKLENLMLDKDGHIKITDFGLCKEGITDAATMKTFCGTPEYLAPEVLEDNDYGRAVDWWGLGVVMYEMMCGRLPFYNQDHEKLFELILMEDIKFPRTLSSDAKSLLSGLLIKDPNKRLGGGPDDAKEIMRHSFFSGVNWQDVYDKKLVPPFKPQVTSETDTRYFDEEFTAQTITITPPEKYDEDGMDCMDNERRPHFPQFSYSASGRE

Row | Compound | Kd [1] | IC50 [2] | IC50 [3] | IC50 [4]
1 | NCCCC[C@@H](NC(=O)CCCCCNC(=O)c1cccc(-c2ccncc2)c1)C(=O)NCCCCCC(=O)N[C@H](CCCN=C(N)N)C(=O)N[C@H](CCCN=C(N)N)C(N)=O | 0.0038 µM | 0.9 µM | 0.39 µM | 
2 | NCCCC[C@@H](NC(=O)CCCCCNC(=O)c1cccc(-c2ccnc(N)n2)c1)C(=O)NCCCCCC(=O)N[C@H](CCCN=C(N)N)C(=O)N[C@H](CCCN=C(N)N)C(N)=O | 0.036 µM | 4.6 µM | 0.061 µM | 
3 | N=C(N)NCCC[C@@H](NC(=O)[C@@H](CCCNC(=N)N)NC(=O)CCCCCNC(=O)[C@@H](CCCCN)NC(=O)CCCCCNC(=O)c1cn(-c2ncnc3[nH]cnc23)nn1)C(N)=O | 0.8 µM | 27 µM |  | 
4 | N=C(N)NCCC[C@@H](NC(=O)[C@@H](CCCNC(=N)N)NC(=O)CCCCCNC(=O)[C@@H](CCCCN)NC(=O)CCCCCNC(=O)Nc1ccc(C(N)=O)cc1)C(N)=O | 6.1 µM | 900 µM | 240 µM | 
5 | NCCCC[C@@H](NC(=O)CCCCCNC(=O)[C@H]1O[C@@H](n2cnc3c(N)ncnc32)[C@H](O)[C@@H]1O)C(=O)NCCCCCC(=O)N[C@H](CCCN=C(N)N)C(=O)N[C@H](CCCN=C(N)N)C(N)=O | < 0.003 µM |  |  | 
6 | NCCCC[C@H](NC(=O)[C@@H](CCCN=C(N)N)NC(=O)[C@@H](CCCN=C(N)N)NC(=O)[C@@H](CCCN=C(N)N)NC(=O)[C@@H](CCCN=C(N)N)NC(=O)[C@@H](CCCN=C(N)N)NC(=O)[C@@H](CCCN=C(N)N)NC(=O)CCCCCNC(=O)[C@@H](CCCCN)NC(=O)CCCCCNC(=O)c1ccc(-c2ccnc(N)n2)s1)C(N)=O |  | 0.042 µM |  | 0.0049 µM
